The text below walks through data of ChEMBL document CHEMBL1949532, “Novel dendrimeric lipopeptides with antifungal activity” (Bioorg Med Chem Lett, 2012).

SMILES strings stand for the structures. ≈ marks a conversion by molar mass, not a printed value. Calls of active or inactive are those of the source. The calls are words filed in the database; no cut-off is given here. Bounds are passed on as bounds.

The nature of data set [1]: Toxicity in human erythrocytes suspended in L-glutamine deficient RPMI-1640 assessed as hemolysis after 30 mins by spectrophotometry relative to human erythrocytes suspended in PBS buffer. It counts as cell-based. The settings on record: erythrocyte, 0.5 h. A digest of the protocol:
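Hemolysis was measured for human erythrocytes resuspended in L-glutamine-deficient RPMI-1640 (the Candida MIC medium) and compared with erythrocytes suspended in PBS.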

The test system of data set [2] is Staphylococcus aureus. The data set is described as follows: Antibacterial activity against Staphylococcus aureus ATCC 25923 after 18 to 24 hrs by serial broth microdilution susceptibility test. The data set is classed as functional. In short, it runs like this: (§1)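 MIC determined by serial microdilution in microplates. Candida inocula were prepared in L-glutamine-deficient RPMI-1640 medium.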
For orientation: Dilution methods test growth across graded concentrations, often in twofold steps.

The test system of data set [3] is Candida albicans. The data set is described as follows: Antifungal activity against Candida albicans ATCC 90028 after 24 to 48 hrs by serial broth microdilution susceptibility test. The data set is classed as functional. A digest of the protocol: as §1
Data set [4] concerns Escherichia coli. Nature of the data set: Antibacterial activity against Escherichia coli ATCC 25922 after 18 to 24 hrs by serial broth microdilution susceptibility test. It counts as functional. In short, it runs like this:
as §1

The subject of the next data set is Pichia kudriavzevii. Nature of the data set: Antifungal activity against Candida krusei ATCC 6258 after 24 to 48 hrs by serial broth microdilution susceptibility test. The data set is classed as functional. In short, it runs like this: as §1
The subject of a further data set is Pseudomonas aeruginosa. Nature of the data set: Antibacterial activity against Pseudomonas aeruginosa ATCC 27853 after 18 to 24 hrs by serial broth microdilution susceptibility test. It counts as functional. In short, it runs like this: as §1
For data set [5], the system named is Klebsiella pneumoniae subsp. pneumoniae. Nature of the data set: Antibacterial activity against Klebsiella pneumoniae subsp. pneumoniae ATCC 13882 after 18 to 24 hrs by serial broth microdilution susceptibility test. It counts as functional. In short, it runs like this:
as §1

The test system of data set [6] is Escherichia coli. The data set is described as follows: Antibacterial activity against Escherichia coli ATCC BAA-198 after 18 to 24 hrs by serial broth microdilution susceptibility test. It counts as functional. A digest of the protocol:
as §1

Data set [7] deals with Candida albicans. The data set is described as follows: Antifungal activity against Candida albicans ATCC 10231 assessed as leakage of intracellular contents at 4 uM after 2 hrs by scanning electron microscopy. It counts as functional, organism-based.
In a further data set the test system is Acinetobacter baumannii. The data set is described as follows: Antibacterial activity against Acinetobacter baumannii ATCC 19606 after 18 to 24 hrs by serial broth microdilution susceptibility test. It counts as functional. The settings on record: ATCC 19606 = CIP 70.34 = JCM 6841. In short, it runs like this:
as §1

Data set [8] deals with Candida albicans. Nature of the data set: Antifungal activity against Candida albicans ATCC 10231 assessed as massive destruction of cell surface at 64 uM after 2 hrs by scanning electron microscopy. It counts as functional, organism-based.
The subject of data set [9] is Bordetella bronchiseptica. Nature of the data set: Antibacterial activity against Bordetella bronchiseptica ATCC 4617 after 18 to 24 hrs by serial broth microdilution susceptibility test. It counts as functional. In short, it runs like this: as §1
For data set [10], the system named is Staphylococcus aureus. The data set is described as follows: Antibacterial activity against Staphylococcus aureus ATCC 43300 after 18 to 24 hrs by serial broth microdilution susceptibility test. The data set is classed as functional. A digest of the protocol:
as §1

The test system of the next data set is Candida parapsilosis. The data set is described as follows: Antifungal activity against Candida parapsilosis ATCC 22019 after 24 to 48 hrs by serial broth microdilution susceptibility test. The settings on record: Lodderomyces parapsilosis. The data set is classed as functional. A digest of the protocol: as §1
The nature of data set [11]: (§2) Inhibition of beta (1,3) glucan synthase in Candida albicans cell membrane using UDP-Glc as substrate assessed as aniline blue-glucan complex formation by microtiter-based fluorescence method. In short, it runs like this:
(§3)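 β(1,3)-glucan synthase in the membrane fraction of C. albicans was assayed by a microtiter-based fluorescence method across a concentration range. Values are means of three independent experiments (SD); IC50 was determined.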

For data set [12], the system named is Candida albicans. Nature of the data set: Antifungal activity against Candida albicans ATCC 10231 assessed as alteration in cell envelope at 4 uM after 2 hrs by scanning electron microscopy. The data set is classed as functional, organism-based.
A short description of data set [13]: Toxicity in human erythrocytes assessed as hemolysis at above MIC after 30 mins by spectrophotometry. The data set is classed as cell-based. The settings on record: erythrocyte, 0.5 h. A digest of the protocol:
(§4)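 Human erythrocytes suspended in PBS were exposed to lipopeptides at 0.001–0.4 mmol/l and hemolysis was measured.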

Data set [14] has as its system Candida albicans. The data set is described as follows: Antifungal activity against Candida albicans ATCC 10231 assessed as increase in intracellular potassium release after 30 mins. It counts as functional, organism-based. A digest of the protocol: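 Efflux of K+ from C. albicans cells was monitored continuously with a potassium-selective electrode. Release was expressed relative to a positive control, and EK50 was taken as the concentration releasing 50% of intracellular potassium.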

Data set [15] is described as follows: Toxicity in human erythrocytes assessed as hemolysis at 100 uM after 30 mins by spectrophotometry. It counts as cell-based, Erythrocyte. The settings on record: read-out: Activity. A digest of the protocol: as §4
In data set [16] the test system is Candida albicans. The data set is described as follows: Antifungal activity against Candida albicans ATCC 10231 assessed as morphological changes at < 7 uM after 6 hrs by calcofluor white and aniline blue staining-based fluorescence microscopy. It counts as functional, organism-based. In short, it runs like this: (§5)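 C. albicans ATCC 10231 yeast cells were incubated with compound for 6 h, at up to 2×MIC. Chitin was stained with Calcofluor White and glucan with Aniline Blue, then cells were examined by fluorescence microscopy against untreated controls.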

Data set [17] has as its system Candida albicans. Nature of the data set: Antifungal activity against Candida albicans ATCC 10231 assessed as pseudohyphae formation at 14 uM after 6 hrs by calcofluor white and aniline blue staining-based fluorescence microscopy. The data set is classed as functional, organism-based. In short, it runs like this: as §5
Data set [18] relates to Candida albicans. Described as §2. In short, it runs like this:
as §3

The test system of data set [19] is Candida albicans. The data set is described as follows: Antifungal activity against Candida albicans ATCC 10231 assessed as loss of integrity at 10 uM after 2 hrs by scanning electron microscopy. It counts as functional, organism-based.
Data set [20] is described as follows: Toxicity in human erythrocytes assessed as hemolysis at 50 uM after 30 mins by spectrophotometry. The data set is classed as cell-based, Erythrocyte. The settings on record: read-out: Activity. In short, it runs like this:
as §4

Consider `CCCCCCCCCCCCNC(=O)[C@H](Cc1ccccc1)NC(=O)[C@H](CCCCNC(=O)[C@H](CCCCN)NC(=O)OCc1ccccc1)NC(=O)[C@H](CCCCN)NC(=O)OCc1ccccc1.Cl.Cl`, for which the figures for the Activity entry in data set [1] and in data set [13] were “Non-toxic” and “Toxic”, respectively. Moreover, the MIC came out at 15 µM against Staphylococcus aureus [2]; 8 µM against Candida albicans [3]; 30 µM with Escherichia coli [4]; 8 µM in the data set on Pichia kudriavzevii; 64 µM in the data set with Pseudomonas aeruginosa; 121 µM in data set [5]. Further, the MIC worked out at 8 µM against Escherichia coli [6]; 121 µM in the data set on Acinetobacter baumannii; 7 µM in data set [9]; 8 µM against Staphylococcus aureus [10]; 8 µM with Candida parapsilosis. Also, the outcome in the data set with Candida albicans [7], in the data set on Candida albicans [8] and with Candida albicans [12] was Active. For the same compound, the IC50 in [11] came out at 50 µM.

As for `OC(Cn1cncn1)(Cn1cncn1)c1ccc(F)cc1F` [FLUCONAZOLE], the MIC with Candida albicans [3] was determined as 13 µM (≈ 3.98 µg/mL).

In the data set on Staphylococcus aureus [2], `CC1(C)S[C@@H]2[C@H](NC(=O)Cc3ccccc3)C(=O)N2[C@H]1C(=O)O` [PENICILLIN G] showed an MIC of 6.6 µM (≈ 2.21 µg/mL).

On to `O=C/C=C/c1ccccc1` [CINNAMALDEHYDE], for which the IC50 in data set [11] was 1150 µM.

For `CCCCCCCCCCCCNC(=O)[C@H](Cc1ccccc1)NC(=O)[C@H](CCCCNC(=O)[C@@H](N)CCCCN)NC(=O)[C@@H](N)CCCCN.Cl.Cl.Cl.Cl`, the Activity entry is “Non-toxic” in [1] and “Toxic” in data set [13]. Moreover, the minimum inhibitory concentration (MIC) in the data set on Staphylococcus aureus [2] is 8 µM; against Candida albicans [3] it was 16 µM; against Escherichia coli [4], 32 µM; in the data set on Pichia kudriavzevii it was 4 µM; with Pseudomonas aeruginosa, 64 µM; in [5] it was over 256 µM. Moreover, the MIC in the data set with Escherichia coli [6] was 64 µM; in the data set with Acinetobacter baumannii, over 256 µM; in [9], 8 µM; in the data set on Staphylococcus aureus [10], 4 µM; in the data set on Candida parapsilosis it was 4 µM.

In the case of `CCCCCCCCCCCCNC(=O)[C@H](Cc1ccccc1)NC(=O)[C@H](CCCCNC(=O)[C@@H](N)CCCCNC(=O)OCc1ccccc1Cl)NC(=O)[C@@H](N)CCCCNC(=O)OCc1ccccc1Cl.Cl.Cl`, the Activity entry in data set [1] is “Toxic”; in the data set on Candida albicans [14], “Dose-dependent effect”. In addition, the EC50 with Candida albicans [14] (Candida albicans, ATCC 10231, 0.5 h) came out at 13 µM. The MIC with Staphylococcus aureus [2] turned out to be 28 µM; against Candida albicans [3], 7 µM; in the data set with Escherichia coli [4], 56 µM; with Pichia kudriavzevii it was 7 µM; in the data set on Pseudomonas aeruginosa it was 114 µM; in [5] it was 114 µM. Besides, the MIC in the data set on Escherichia coli [6] worked out at 64 µM; in the data set with Acinetobacter baumannii, 114 µM; in data set [9] it was 14 µM; against Staphylococcus aureus [10] it was 28 µM; in the data set on Candida parapsilosis, 7 µM. In addition, the hemolysis at 0.5 h, 100 µM in data set [15] was determined as 10%. Moreover, the outcome with Candida albicans [7], in the data set on Candida albicans [17], with Candida albicans [19] and in the data set with Candida albicans [12] was Active. Besides, in the data set on Candida albicans [16], the outcome was inactive. In data set [11], the IC50 came out at 51 µM. The inhibition result with Candida albicans [18] was “Dose-dependent effect”.

As to `CCCCCCCCCCCCNC(=O)[C@H](Cc1ccccc1)NC(=O)[C@H](CCCCNC(=O)[C@H](CCCCN)NC(=O)OCc1ccccc1Cl)NC(=O)[C@H](CCCCN)NC(=O)OCc1ccccc1Cl`, the MIC in the data set on Staphylococcus aureus [2] was 32 µM (≈ 33.7 µg/mL); with Candida albicans [3], 8 µM (≈ 8.43 µg/mL); against Escherichia coli [4], 32 µM (≈ 33.7 µg/mL); against Pichia kudriavzevii, 8 µM (≈ 8.43 µg/mL); in the data set on Pseudomonas aeruginosa it was 64 µM (≈ 67.5 µg/mL); in data set [5], over 256 µM. For the same compound, the MIC against Escherichia coli [6] was 32 µM (≈ 33.7 µg/mL); in the data set on Acinetobacter baumannii, over 256 µM; in data set [9], 8 µM (≈ 8.43 µg/mL); with Staphylococcus aureus [10], 16 µM (≈ 16.9 µg/mL); with Candida parapsilosis, 8 µM (≈ 8.43 µg/mL). For the same compound, in data set [20], the hemolysis at 0.5 h, 50 µM came out at 10%. Besides, the hemolysis at 0.5 h, 100 µM in data set [15] is 13%. The concentration for half-maximal inhibition (IC50) in data set [11] came to 50 µM.

In general, MIC refers to the least concentration at which growth counts as inhibited. A high value points to a need for much substance. As usually defined, the IC50 is the concentration needed to halve the response being measured. What is called EC50 is the concentration giving half of the maximal effect.
